Test results from ChEMBL document CHEMBL2417550, “Inhibition of the Escherichia coli 6-oxopurine phosphoribosyltransferases by nucleoside phosphonates: potential for new antibacterial agents” (J Med Chem, 2013).
Values after ≈ are worked out from the molar mass of the structure shown. Active and inactive are the calls of the source. No cut-off for these calls is given here.

Columns and labels:
Escherichia coli [1] = test: Competitive inhibition of Escherichia coli XGPRT expressed in Escherichia coli SPhi606 using guanine as substrate by spectrophotometric analysis in presence of PRib-PP
Method in brief: (§1)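 Enzymes (wild-type XGPRT, HPRT, and the XGPRT mutant lacking six flexible-loop residues) were expressed in E. coli SΦ606, purified to homogeneity and stored at −70 °C in 0.1 M Tris-HCl, 10 mM MgCl2, 1 mM DTT, pH 7.4. Ki was determined spectrophotometrically. Fixed base was 60 μM: guanine for XGPRT, hypoxanthine for HPRT. PRib-PP was varied from 14 to 1000 μM, and inhibitor from 0.1 to 140 μM.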

[2] = Inhibition of Escherichia coli XGPRT expressed in Escherichia coli SPhi606 using guanine as substrate by spectrophotometric analysis; method in brief: as §1
[3] = Inhibition of Escherichia coli recombinant XGPRT mutant expressed in Escherichia coli SPhi606 using guanine as substrate by spectrophotometric analysis; method in brief: as §1
[4] = Selectivity index, ratio of EC50 for human A549 cells to MIC50 for Mycobacterium tuberculosis H37Ra ATCC 25177; type: functional
[5] = test system: Mycobacterium tuberculosis; test: Antimycobacterial activity against Mycobacterium tuberculosis H37Ra ATCC 25177 at >= 250 uM after 5 days by resazurin reduction assay; type: functional, organism-based
Method in brief: (§2)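 M. tuberculosis H37Ra grown at 37 °C in 7H9 with OADC, 0.5% glycerol, 0.05% Tween-80 for about 14 days to mid-exponential phase (OD600 0.4−0.8). Diluted to OD600 0.001 (about 2 × 10^4 CFU/ml) in 7H9S with 0.5% DMSO and exposed to serially diluted compounds. Incubated 5 days at 37 °C, then resazurin added. Fluorescence (ex 530/em 580 nm) read 30 h later. Signal normalised to no-inhibitor and no-bacteria controls to give IC50.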

Escherichia coli [6] = test: (§3) Non-competitive inhibition of Escherichia coli HPRT expressed in Escherichia coli SPhi606 using hypoxanthine as substrate by spectrophotometric analysis in presence of PRib-PP; method in brief: as §1
[7] = Inhibition of Escherichia coli HPRT expressed in Escherichia coli SPhi606 using hypoxanthine as substrate by spectrophotometric analysis; method in brief: as §1
A549 = test: Cytotoxicity against human A549 cells after 4 days by coulter counter analysis; type: cell-based; settings: A549, 96 h
[8] = test system: Mycobacterium tuberculosis; test: Antimycobacterial activity against Mycobacterium tuberculosis H37Ra ATCC 25177 after 5 days by resazurin reduction assay; type: functional, organism-based; settings: H37Ra ATCC 25177, 120 h; method in brief: as §2
[9] = Binding affinity to Escherichia coli XGPRT
[10] = Competitive inhibition of Escherichia coli XGPRT expressed in Escherichia coli SPhi606 using guanine as substrate by spectrophotometric analysis in presence of pyrophosphate
Method in brief: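 Ki was determined spectrophotometrically on purified XGPRT expressed in E. coli SΦ606, with guanine fixed at 60 μM. PRib-PP was varied from 14 to 1000 μM, and inhibitor from 0.1 to 140 μM. Pyrophosphate (33 μM) was added to the assay mixture along with the inhibitor.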

[11] = as §3; method in brief: as §1

Row | Compound | Ki [2] | Ki [3] | Ki [7] | further results
1 | Nc1nc2c(ncn2[C@@H]2CN(C(=O)CP(=O)(O)O)C[C@H]2OC(=O)CP(=O)(O)O)c(=O)[nH]1 | 0.4 µM | 2.6 µM | – | inhibition (Escherichia coli [1]): Active
2 | Nc1nc2c(ncn2[C@H]2CCN(C(=O)CP(=O)(O)O)C2)c(=O)[nH]1 | 0.23 µM | 3 µM | – | inhibition (Escherichia coli [1]): Active; Selectivity Index [4]: >=17; Activity [5]: inactive
3 | O=c1[nH]cnc2c1ncn2CC(O)COCP(=O)(O)O (centres undefined) | 16 µM | > 200 µM | 73 µM | inhibition (Escherichia coli [6]): Active
4 | Nc1nc2c(ncn2CC(COCCP(=O)(O)O)OCCP(=O)(O)O)c(=O)[nH]1 (centres undefined) | 0.11 µM | – | – | Selectivity Index [4]: >=17; Activity [5]: inactive
5 | CC(C)(C)C(=O)SCCOP(=O)(CC(=O)N1CC[C@H](n2cnc3c(=O)[nH]c(N)nc32)C1)OCCSC(=O)C(C)(C)C | – | – | – | EC50 (A549): > 300 µM; IC50 [8]: 5 µM; MIC99 [8]: 20 µM (≈ 12.6 µg/mL)
6 | Nc1nc2c(ncn2CCOCCP(=O)(O)O)c(=O)[nH]1 | 0.7 µM | 11 µM | – | –
7 | Nc1nc2c(ncn2C(COCP(=O)(O)O)COCP(=O)(O)O)c(=O)[nH]1 | 3 µM | 16 µM | – | –
8 | CCOC(=O)[C@H](Cc1ccccc1)NP(=O)(COCC(COCP(=O)(N[C@@H](Cc1ccccc1)C(=O)OCC)N[C@@H](Cc1ccccc1)C(=O)OCC)Cn1cnc2c(=O)[nH]cnc21)N[C@@H](Cc1ccccc1)C(=O)OCC | – | – | – | EC50 (A549): 100 µM; IC50 [8]: 5 µM; MIC99 [8]: 20 µM (≈ 22.3 µg/mL)
9 | O=c1[nH]cnc2c1ncn2C(COCP(=O)(O)O)COCP(=O)(O)O | 73 µM | – | – | –
10 | O=c1[nH]cnc2c1ncn2CC(COCP(=O)(O)O)COCP(=O)(O)O | – | – | 0.8 µM | Selectivity Index [4]: 4; Activity [5]: inactive
11 | Nc1nc2c(ncn2[C@H]2CN(C(=O)CP(=O)(O)O)C[C@H]2O)c(=O)[nH]1 | 2.2 µM | 3 µM | – | inhibition (Escherichia coli [1]): Active
12 | Nc1nc2c(ncn2C(COCP(=O)(O)O)C(O)COCP(=O)(O)O)c(=O)[nH]1 (centres undefined) | 21 µM | 14 µM | – | –
13 | Nc1nc2c(ncn2[C@@H]2CN(C(=O)CP(=O)(O)O)C[C@@H]2O)c(=O)[nH]1 | > 250 µM | > 250 µM | – | –
14 | CCOC(=O)[C@H](Cc1ccccc1)NP(=O)(COCC(COCP(=O)(N[C@@H](Cc1ccccc1)C(=O)OCC)N[C@@H](Cc1ccccc1)C(=O)OCC)Cn1cnc2c(=O)[nH]c(N)nc21)N[C@@H](Cc1ccccc1)C(=O)OCC | – | – | – | EC50 (A549): > 300 µM; IC50 [8]: 5 µM; MIC99 [8]: 20 µM (≈ 22.6 µg/mL)
15 | O=C(CP(=O)(O)O)N1CC[C@@H](n2cnc3c(=O)[nH]cnc32)C1 | > 200 µM | > 200 µM | 35 µM | –
16 | Nc1nc2c(ncn2CC(COCP(=O)(O)O)COCP(=O)(O)O)c(=O)[nH]1 | 0.01 µM | 0.24 µM | – | Selectivity Index [4]: >=17; Activity [5]: inactive
17 | Nc1nc2c(ncn2[C@@H]2O[C@H](COP(=O)(O)O)[C@@H](O)[C@H]2O)c(=O)[nH]1 | – | 120 µM | 526 µM | Ki [9]: 4.5 µM
18 | O=c1[nH]cnc2c1ncn2CCOCCP(=O)(O)O | 1.5 µM | 46 µM | 17 µM | –
19 | Nc1nc2c(ncn2CC(O)COCP(=O)(O)O)c(=O)[nH]1 (centres undefined) | – | ≥ 3 µM | > 700 µM | Ki [10]: 0.32 µM; Ki [11]: 35 µM
20 | CCOC(=O)[C@H](Cc1ccccc1)NP(=O)(CCOCC(Cn1cnc2c(=O)[nH]c(N)nc21)OCCP(=O)(N[C@@H](Cc1ccccc1)C(=O)OCC)N[C@@H](Cc1ccccc1)C(=O)OCC)N[C@@H](Cc1ccccc1)C(=O)OCC (some centres undefined) | – | – | – | EC50 (A549): 100 µM; IC50 [8]: 5 µM; MIC99 [8]: 20 µM (≈ 22.8 µg/mL)
